Test results: the EternaBench riboswitch data

System: MS2 coat protein
Test: apparent Kd, MS2 coat protein; higher = weaker binding; RNA-MaP array; FMN 200 µM where present
How it was run: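 Designs were transcribed by stalled E. coli RNA polymerase on Illumina sequencing-chip clusters. They were titrated with SNAP-549-labelled MS2 coat protein from 0.7 or 1.5 nM, doubling to 3 µM, in 100 mM Tris-HCl pH 7.5, 80 mM KCl, 4 mM MgCl2, BSA, DTT, yeast tRNA and Tween-20, without and then with constant ligand. The apparent Kd is the median of filtered per-cluster fits after normalisation of green signal to red-channel RNA signal and control-cluster median Fmax.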

[1] = designed as: ON switch for flavin mononucleotide, no ligand
[2] = ligand present: flavin mononucleotide, designed as: ON switch for flavin mononucleotide
[3] = designed as: OFF switch for flavin mononucleotide, no ligand
[4] = ligand present: flavin mononucleotide, designed as: OFF switch for flavin mononucleotide

Sequence	apparent Kd [1] [nM]	apparent Kd [2] [nM]	apparent Kd [3] [nM]	apparent Kd [4] [nM]
CCUAAGGACACAGGAUAUAGCGUGGUGGCUAGACUCCAACGGCGAGCGGCGCUAGAAGGGUGACCACAUGAGGAUCACCCAUGU	553	193	–	–
CCGUUACAUGAGGAUCACCCAUGUGAGGAUAUGGUUCGGUACUGUCCUGUCGCGUACUCCAGAAGGCACGUGUC	–	–	33.5	34.8
UGGUGAAAUGUAGGAUAUGGAAAUAAAUUUUAACCAGAAGGACAUGAGGAUCACCCAUGUGAUAGAGAAUUAAUAAUAGCUCCU	–	–	26.9	31.3
GGUACUCAAAGAGUACCAAUACGAACAUGAGGAUCACCCAUGUAGGAUAUGCUACUCAAAGAGUAGCAGAAGGACAUGUGCAUA	–	–	22.1	135
GUAGCAUACCGAGGAUAUUCAUACCGGAAACGGACAUGAGGAUCACCCAUGUUACGAAAGUAUUGGGAGAAGGCGGAAUGCUAC	135	22.6	–	–
UGAGAUCAUGUAGGAUAUGCAUGGCGAAGCUACGCAGAAGGACAUGAGGAUCACCCAUGUUAUAGCUACCCAGUUCGGUGGCAA	–	–	44.4	86.7
AGGGUAUGAACAUGAGGAUCACCCAUGUACUAGGAAACAAAUGAGGAUAUCGAUAGCAAAGCUAUCGAGAAGGCAUGGGACCCU	224	51.8	–	–
GAAAAACAUGAGGAUCACCCAUGUGUAAACAAGGGAGGAUAUACAAAGACGUAAGUCAAAGUAGAAGGCCUAAAAG	25	9.6	–	–
AUUUAAUUUAAUAAGAUCACAUGAGGAUCACCCAUGUAUAUAUAGGAUAUCAGCUCGAAUAGAGCUGAGAAGGAUAUAUACUAU	–	–	326	323
AGGUCAACCACAGGAUAUGGCUAGCAUAGCUAGCCAGAAGGGUGGUCGUAACUAUGUAAAUACAUGAGGAUCACCCAUGUAUCC	134	25.4	–	–
AUCUAAGAAUUAAUUGUGACUGACAGAAGGCAAUAGAAUGAGACCGACAUGAGGAUCACCCAUGUUGAGGAUAUGUCUUGCUAC	–	–	6.53	6.74
UAUGGUUAAGUCAGGAUAUACUAAUAGAAAUCUGUGUAGAAGGGACAUGAGGAUCACCCAUGUAUGGUAGUGUU	–	–	68.7	75.1
UAGAUGGGAGGAUAUACGUAGAUACAGAUUCGUGUAGUGCUACAUGAGGAUCACCCAUGUAGAAGGCCCGUCUU	–	–	13.6	22.9
AUAAUUUUAUAUAUCAUAUAAAUCAGAAGGCAUAACAUGAGGAUCACCCAUGUAUAUUAUUGUUAUGAGGAUAUGAUUUCGUUA	–	–	9.12	42.5
GUCAGCUCGUGAGGAUAUACAACACUGCUUCGGCAGUGUAUUAAGAUCACAUGAGGAUCACCCAUGUAGAAGGCACGAGCUGAG	–	–	13	200
CCGGAUAUGCAGGAUAUCGUAUCGGAAACGAUACGAGAAGGGUAUACAUGAGGAUCACCCAUGUGCCUUACCGG	–	–	19.7	21.9
GCAUGUAAGUAGAAGGGCAGAUAUUUUGAUACUGCAGGAUAUGCAGAAUCAUAUCCACAUGAUAACAUGAGGAUCACCCAUGUA	–	–	32.7	25.6
CAGGACCUUGAGGAUAUGUGACGAUUAUCGUUCAUAGAAGGUAAGACAUGAGGAUCACCCAUGUCCUGGCAUAA	–	–	15.1	15.1
AACAGCUCGUCAGGAUAUACAACACUGCUUCGGCAGAAUGAUAAGAUAACAUGAGGAUCACCCAUGUAGAAGGGACGAGCUGAA	–	–	6.01	8.32
CUGUAGAUAUCAGGAUAUCUAUUUCCUACAUGAGGAUCACCCAUGUAGGUGAUCACCCAAGUAAAGGAGAAGGGAUAUCUAUAG	65	23.2	–	–
UUGGUAUUCGUAGGAUAUCCGUCGCCACCGUGUGGAGAAGGACGAACAUGAGGAUCACCCAUGUAUCAUGGUGUGGGCGUUGUC	–	–	92.5	90.1
AGCUACGUUUCGUAGCAGUGUCAUCGAGAAGGCUCAUAUACAUGAGGAUCACCCAUGUUUUCAUGGGAGGAUAUCGAUGAUACA	108	8.76	–	–
UGUAUGGACAGAGGAUAUACGGAUAGGAUCUACUAUCCUCCUUAAAUAACAUGAGGAUCACCCAUGUAGAAGGCUGUCCAUACU	–	–	18.6	43.5
UCAUAAAUUCGAGGAUAUCGGUGAUAAAGAAGACGAGAAGGCGAUUAGAGAGAGAUGUUUAUAGACAUGAGGAUCACCCAUGUU	30	24.8	–	–
AUGAGGUCAGGAUAUGCAUGGCGGGACUUGCGUCGUGGCGUGCAGAAGGGACAUGAGGAUCACCCAUGUGGAGG	–	–	177	249
GAAGCAUCCAAUAACAUGAGGAUCACCCAUGUCAAAAGACGGGAGGAUAUUGAUCUGAAGAAGAUCAAGAAGGCCUGGUGCUAA	10.1	7.35	–	–
UGCAGACGAGGAUAUGAUCAAUAAUACAUGAGGAUCACCCAUGUAAUACUGAUCCAUGGAUCAGAAGGCGUCUGCU	–	–	16.2	24.6
ACCGUUGAAGCAGGAUAUUACAGCGCCAGCGUGUAAGAAGGGCUUCAACAUGAGGAUCACCCAUGUUGGAGUACCUCAAAAGUG	–	–	5.14	31.4

Sequence	apparent Kd [1] [nM]	apparent Kd [2] [nM]	apparent Kd [3] [nM]	apparent Kd [4] [nM]
CUCACGUUAGUAGGAUAUCCGACAUGAGGAUCACCCAUGUCACUACGCCUCAAGGGAAGGCGUAAGGAGAAGGGCUGAUAAAUA	254	156	–	–
UUUAUACAUGAGGAUCACCCAUGUGAGGAUAUGCUUUAUUAUUAUUAUUAUUAUUAUUGCAGAAGGUACGUUAU	–	–	35.7	36.1
AUGGACGUCGUAGGAUAUGUAGGAUUCUCGUACAUGAGGAUCACCCAUGUUGACGUCGAGGUCGGACAGAAGGGCGGUGUCUAU	20.9	8.65	–	–
CGUAACUACAUAGGAUAUUGAUACAUGAGGAUCACCCAUGUUAUAGGGAUUAGUAUAAUAUUAAGCAAGAAGGAUGAAGUUACG	23.4	14.8	–	–
AAGUAGACGGUGAGGAUAUAGGUCGAAUGACCGAUCUAGAAGGCACAUGAGGAUCACCCAUGUGGGUAACGUCG	–	–	17.8	20.7
CCAUCGAGUGUGAGGAUAUGCUGGUCCUUGGAUCAGCAGAAGGCACAUGAGGAUCACCCAUGUGAAUACGGUGG	–	–	29.9	199
UCGAGCAGGGAAUGGACGCUGAAGUAGGAUAUCCGCGUGGCCGUCCACAUGAGGAUCACCCAUGUGGAGAAGGGCUACAGCGAA	–	–	5.5	5.63
CCACGGUAUGUAGGAUAUGCAUAGCAUUGCUAUGCAGAAGGACAUGAGGAUCACCCAUGUAUGUAUUCCAUACUAAUCCCGUGC	–	–	6.42	6.37
UUGGACGUCGUAGGAUAUGUAGGAUAUUCCUACAUGAGGAUCACCCAUGUUGACAUGGAUGAAGGACAGAAGGACGAUGUCCAU	276	357	–	–
UGCAGACGAGGAUAUAGAUUUAAGUACAUGAGGAUCACCCAUGUGCAUAUGUAUUUAGAUUUAGAAGGCGUCUGCA	–	–	482	469
UUCAGCUCGUGAGGAUAUACAUGUGCUGGAUACAGCACUAUUAUGUUCACAUGAGGAUCACCCAUGUAGAAGGCACGAGCUGAG	–	–	16.6	21.4
CCUGGCACAUAGAAGGGUACAUGGCCUCUGCUACAUGAGGAUCACCCAUGUGCAGGAUAUGUGUGCCAGACUAUGCCGGUGUAA	–	–	20.2	16.1
GAGGAACAUGAGGAUCACCCAUGUGAGGAUAUGCAUAGCGAGGUAGUAGAAGUUGAAUGCAGAAGGUACACGGA	–	–	36	30.3
UUCAUGUGAGGAUAUAAAAGGAAGGUGGUAUCUAUCAACAAUUAGAAGGCACAUGAGGAUCACCCAUGUCUGAA	–	–	67	60.9
AACAAGUCAGGAUAUGUUAAAGGUUACGAAAGGGAUAAAGGGCAGAAGGGACAUGAGGAUCACCCAUGUAAUAA	–	–	58	50.2
UGGUGUGAAGGAUAUACAUGAGGAUCACCCAUGUAUGUGGUGUGUGUUGAGGUGGAGGGUAGAAGGUCAGGUGG	–	–	38.2	39.5
UGAGCAUGAGGAUAUACUUGGCGUGCGUGAGCACGAGGUUUACAUGAGGAUCACCCAUGUAGAAGGCAUGUUCU	–	–	18.2	51.6
CACAGGGCAGGAUAUACGAACAUGUCGCCAGAUGUCAUGGUACAUGAGGAUCACCCAUGUAGAAGGGCGUUGAU	–	–	50.5	52.8
CUGCGGUCAGGAUAUGCAUGGCGGGACUUGCGUCGUGGCGUGGAGAAGGGACAUGAGGAUCACCCAUGUGGAGA	–	–	67.9	42.3
GCAGGAUAAGUGAGGAUAUACCUAUGGAUACAUAGGUAGAAGGUACAUGAGGAUCACCCAUGUUCCUCACCUGC	–	–	9.54	10.1
AACACGAGAGGUGUUGUCUAACCACAUGAGGAUCACCCAUGUAAGGAUAUCGCGGCUAUCGGCAUCGAGAAGGUACAGGGAGCA	–	–	16.2	31.4
AGGUGACAUGAGGAUCACCCAUGUAAGGAUAUACGGUUAGUGGAGAGAGGGAAAAGAGGUAGAAGGUACGGAGC	–	–	266	142
GGGUACAUGGGAGGAUAUGGGAUGAUAACAUGAGGAUCACCCAUGUUAAAGAUGCCGAGAGGCAACUAGAAGGCCCAUGUACCG	440	59.2	–	–
AAUAACAGAGGAUAUACUGUUUUAUGUGUUUGUUAUUUUGAACAUGAGGAUCACCCAUGUAGAAGGCUGAUUGA	–	–	50	44.9
UAAUAAUAAUAAUAAUGGACUGAUACAUGAGGAUCACCCAUGUAGGAUAUGCAGUGGAAUACACUGCAGAAGGACAUACAGUCC	–	–	16.6	17.2
CUGUUAUUGAUCCAUUUUUUCAACAUGAGGAUCACCCAUGUGCAGGAUAUCUUGUUUAUUUUCAUCGAGAAGGGCAUAUUCACG	–	–	159	196
ACAUGAUCAGGAUAUACAUGAGGAUCACCCAUGUAAAUCAAAAAAAAACUUUCUUUAUGUAGAAGGGAUCUUGU	–	–	14.4	15.5
